In ChEMBL document CHEMBL3272259, “Nitroimidazoles with antibacterial activity against Neisseria gonorrhoeae” (1977):
Values after ≈ are worked out from the molar mass of the structure shown. Active and inactive are the calls of the source. The calls are words filed in the database; no cut-off is given here.

How the values were obtained:
Tritrichomonas foetus = assay: Antibacterial activity against Tritrichomonas foetus 1002-96-27 after 48 hrs by ten-fold serial dilution method; type: functional; conditions: 1002-96-27, 48 h
Procedure, shortened: (§1)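 Trichomonads were cultured in Diamond medium with 5% serum and incubated 48 h at 37 °C. Cultures were examined microscopically for motile cells, and the MIC (µg/mL) is the lowest concentration giving no motile organisms.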

Bacteroides fragilis = assay: Antibacterial activity against Bacteroides fragilis ATCC 23745 after 24 hrs by ten-fold serial dilution method; type: functional; conditions: ATCC 23745, 24 h
Procedure, shortened: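 Grown in Fluid Thioglycollate Broth and incubated 24 h at 37 °C. Growth was read by eye, and the MIC (µg/mL) is the lowest concentration that prevented visible growth.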

Pentatrichomonas hominis = assay: Antibacterial activity against Pentatrichomonas hominis ATCC 30000 after 48 hrs by ten-fold serial dilution method; type: functional; conditions: ATCC 30000, 48 h; procedure, shortened: as §1
Trichomonas vaginalis = assay: Antibacterial activity against Trichomonas vaginalis ATCC 30001 after 48 hrs by ten-fold serial dilution method; type: functional; conditions: ATCC 30001, 48 h; procedure, shortened: as §1
Clostridium perfringens = assay: Antibacterial activity against Clostridium perfringens ATCC 13124 after 24 hrs by ten-fold serial dilution method; type: functional; conditions: ATCC 13124, 24 h
Procedure, shortened: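 Grown in Fluid Thioglycollate Broth and incubated 24 h at 37 °C. Growth was checked by eye after incubation. MIC was taken as the lowest concentration, in μg/mL, that prevented visible growth.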

Candida albicans = assay: Antifungal activity against Candida albicans; type: functional, organism-based
Neisseria gonorrhoeae = assay: Antibacterial activity against Neisseria gonorrhoeae ATCC 19424 after 48 hrs by ten-fold serial dilution method; type: functional; conditions: ATCC 19424, 48 h
Procedure, shortened: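 Tested on chocolate agar made from GC agar base with hemoglobin and Supplement C, incubated 48 h at 37 °C. Plates were checked visually, and the MIC (µg/mL) is the lowest concentration with no visible growth.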

Structure (SMILES) | MIC (Tritrichomonas foetus) [µg/mL] | MIC (Bacteroides fragilis) [µg/mL] | MIC (Pentatrichomonas hominis) [µg/mL] | MIC (Trichomonas vaginalis) [µg/mL] | MIC (Clostridium perfringens) [µg/mL] | Activity (Candida albicans) | MIC (Neisseria gonorrhoeae) [µg/mL]
Cn1c([N+](=O)[O-])cnc1SCCCCCCCCCC(=O)O | 1 (≈ 3.04 µM) | 10 (≈ 30.4 µM) | 1 (≈ 3.04 µM) | 10 (≈ 30.4 µM) | 10 (≈ 30.4 µM) | inactive | 0.1 (≈ 0.304 µM)
Cn1c([N+](=O)[O-])cnc1SCCC(=O)O | 10 (≈ 43.2 µM) | 10 (≈ 43.2 µM) | 10 (≈ 43.2 µM) | 10 (≈ 43.2 µM) | 10 (≈ 43.2 µM) | inactive | 10 (≈ 43.2 µM)
Cn1c([N+](=O)[O-])cnc1S(=O)(=O)CCC(=O)O | 100 (≈ 380 µM) | > 100 | 100 (≈ 380 µM) | 100 (≈ 380 µM) | > 100 | inactive | 100 (≈ 380 µM)
Cn1c([N+](=O)[O-])cnc1SCCCCCCCCC(=O)O | 10 (≈ 31.7 µM) | 10 (≈ 31.7 µM) | 10 (≈ 31.7 µM) | 10 (≈ 31.7 µM) | 10 (≈ 31.7 µM) | inactive | 0.1 (≈ 0.317 µM)
Cn1c([N+](=O)[O-])cnc1S(=O)(=O)CCCCCCCOc1ccccc1[N+](=O)[O-] | > 100 | > 100 | > 100 | > 100 | > 100 | inactive | > 100
Cn1c([N+](=O)[O-])cnc1SCCCCCCCCCCC(=O)O | 10 (≈ 29.1 µM) | 10 (≈ 29.1 µM) | 10 (≈ 29.1 µM) | 10 (≈ 29.1 µM) | 10 (≈ 29.1 µM) | inactive | 0.1 (≈ 0.291 µM)
Cn1c([N+](=O)[O-])cnc1SCCCCCCC(=O)O | 10 (≈ 34.8 µM) | 1 (≈ 3.48 µM) | 1 (≈ 3.48 µM) | 1 (≈ 3.48 µM) | 1 (≈ 3.48 µM) | inactive | 0.1 (≈ 0.348 µM)
